Data: ChEMBL document CHEMBL1144383, “A new development of matrix metalloproteinase inhibitors: twin hydroxamic acids as potent inhibitors of MMPs” (Bioorg Med Chem Lett, 2005)

Columns and labels:
[1] = target: 72 kDa type IV collagenase (Homo sapiens, UniProt P08253); assay: Inhibition of Matrix metalloprotease-2 in MMPi assay
[2] = target: Matrix metalloproteinase-9 (Homo sapiens, UniProt P14780); assay: Inhibition of Matrix metalloprotease-9 in MMPi assay
Interstitial collagenase = target: T1, Interstitial collagenase (Homo sapiens, UniProt P03956); assay: Inhibition of Matrix metalloprotease-1 in MMPi assay
T1 sequence (P03956 whole entry): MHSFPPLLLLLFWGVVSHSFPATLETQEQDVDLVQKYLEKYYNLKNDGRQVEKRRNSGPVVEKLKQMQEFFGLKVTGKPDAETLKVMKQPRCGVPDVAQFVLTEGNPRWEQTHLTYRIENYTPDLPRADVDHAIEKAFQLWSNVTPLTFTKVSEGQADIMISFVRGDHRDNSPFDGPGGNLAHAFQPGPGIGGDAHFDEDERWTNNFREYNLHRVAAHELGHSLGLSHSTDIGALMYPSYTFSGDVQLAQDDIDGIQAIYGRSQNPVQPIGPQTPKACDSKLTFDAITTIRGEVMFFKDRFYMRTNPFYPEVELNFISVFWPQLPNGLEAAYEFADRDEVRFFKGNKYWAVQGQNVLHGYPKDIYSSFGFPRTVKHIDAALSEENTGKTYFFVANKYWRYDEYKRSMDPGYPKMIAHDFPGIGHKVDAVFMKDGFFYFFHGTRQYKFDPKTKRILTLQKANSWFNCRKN

[3] = target: Matrix metalloproteinase-14 (Homo sapiens, UniProt P50281); assay: Inhibition of Matrix metalloprotease-14 in MMPi assay
HT-1080 [4] = assay: Cytotoxicity as percentage of dead cells at 10 uM using Trypan Blue test on HT1080 cells; format: functional, Homo sapiens
In short: (§1)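 HT1080 cells stably transfected to overexpress MT1-MMP, seeded at 10⁵ cells/well and kept overnight at 37 °C. Washed free of serum, then given serum-free DMEM with insulin, transferrin and selenium. Compound added at 0, 1, 5 or 10 (micromolar) to duplicate wells for 24 h. Trypsinized cells mixed 1:1 with 0.4% trypan blue for 5 min. Blue-stained and total cells counted on haemocytometer upper and lower grids. % dead = mean of duplicates minus untreated wells.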

HT-1080 [5] = assay: Cytotoxicity as percentage of dead cells at 1 uM using Trypan Blue test on HT1080 cells; format: functional, Homo sapiens; in short: as §1
[6] = tested on: Matrix metalloproteinase-14; assay: Inhibition of Matrix metalloprotease-14 in MMPi assay
HT-1080 [7] = assay: Cytotoxicity as percentage of dead cells at 5 uM using Trypan Blue test on HT1080 cells; format: functional, Homo sapiens; in short: as §1

Chain of Matrix metalloproteinase-9 (P14780 whole entry): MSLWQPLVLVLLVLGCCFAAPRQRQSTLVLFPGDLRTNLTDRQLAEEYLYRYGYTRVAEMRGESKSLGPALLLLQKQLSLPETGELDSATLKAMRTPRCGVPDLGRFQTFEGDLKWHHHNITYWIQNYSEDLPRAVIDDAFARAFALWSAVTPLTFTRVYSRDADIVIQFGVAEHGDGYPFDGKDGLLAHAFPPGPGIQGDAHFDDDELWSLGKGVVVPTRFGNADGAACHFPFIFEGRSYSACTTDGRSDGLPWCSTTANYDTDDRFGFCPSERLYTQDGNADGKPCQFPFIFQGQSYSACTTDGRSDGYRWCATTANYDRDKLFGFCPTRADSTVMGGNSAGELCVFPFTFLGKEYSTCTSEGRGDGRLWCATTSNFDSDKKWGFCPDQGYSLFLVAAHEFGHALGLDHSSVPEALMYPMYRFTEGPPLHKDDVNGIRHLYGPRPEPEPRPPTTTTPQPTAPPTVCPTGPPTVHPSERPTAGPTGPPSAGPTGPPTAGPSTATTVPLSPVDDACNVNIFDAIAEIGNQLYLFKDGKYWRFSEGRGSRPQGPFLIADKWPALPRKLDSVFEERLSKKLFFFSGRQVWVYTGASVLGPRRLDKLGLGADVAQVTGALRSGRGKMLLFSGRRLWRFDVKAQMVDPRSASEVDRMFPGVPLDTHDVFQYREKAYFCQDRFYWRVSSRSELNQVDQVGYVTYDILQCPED
Chain of 72 kDa type IV collagenase (P08253 whole entry): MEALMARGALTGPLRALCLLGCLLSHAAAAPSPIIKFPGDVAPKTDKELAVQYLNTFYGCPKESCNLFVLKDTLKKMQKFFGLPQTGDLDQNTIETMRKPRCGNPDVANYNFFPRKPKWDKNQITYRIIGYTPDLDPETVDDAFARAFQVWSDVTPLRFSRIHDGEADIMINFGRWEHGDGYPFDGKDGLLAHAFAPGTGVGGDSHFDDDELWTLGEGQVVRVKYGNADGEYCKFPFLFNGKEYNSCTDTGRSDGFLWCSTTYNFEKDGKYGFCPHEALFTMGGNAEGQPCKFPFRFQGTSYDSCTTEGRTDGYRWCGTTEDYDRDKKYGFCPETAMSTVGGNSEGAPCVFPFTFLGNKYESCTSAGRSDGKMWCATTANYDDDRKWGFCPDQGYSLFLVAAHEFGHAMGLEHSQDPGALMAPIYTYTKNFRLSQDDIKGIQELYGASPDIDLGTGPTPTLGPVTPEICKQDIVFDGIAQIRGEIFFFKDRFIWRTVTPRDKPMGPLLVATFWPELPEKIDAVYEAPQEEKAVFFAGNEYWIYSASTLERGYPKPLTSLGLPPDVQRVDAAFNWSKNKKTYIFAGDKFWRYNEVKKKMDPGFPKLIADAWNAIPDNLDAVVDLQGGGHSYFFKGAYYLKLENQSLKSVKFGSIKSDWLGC

SMILES	IC50 [1]	IC50 [2]	IC50 (Interstitial collagenase)	IC50 [3]	Dead cells (HT-1080 [4])	Dead cells (HT-1080 [5])	IC50 [6]	Dead cells (HT-1080 [7])
CC(C)ON([C@H](CCNC(=O)c1cccc(C(=O)NCC[C@H](C(=O)O)N(OC(C)C)S(=O)(=O)c2ccc(-c3ccccc3)cc2)c1)C(=O)O)S(=O)(=O)c1ccc(-c2ccccc2)cc1	> 1000 nM	> 30000 nM	–	–	–	–	–	–
CC(C)ON([C@H](CCNC(=O)c1cccc(C(=O)NCC[C@H](C(=O)NO)N(OC(C)C)S(=O)(=O)c2ccc(-c3ccccc3)cc2)c1)C(=O)NO)S(=O)(=O)c1ccc(-c2ccccc2)cc1	197 nM	983 nM	10000 nM	1490 nM	–	–	–	–
CC(C)ON([C@H](CCNC(=O)CCCNC(=O)c1cccc(C(=O)NCCCC(=O)NCC[C@H](C(=O)NO)N(OC(C)C)S(=O)(=O)c2ccc(-c3ccccc3)cc2)c1)C(=O)NO)S(=O)(=O)c1ccc(-c2ccccc2)cc1	9.8 nM	8.3 nM	397 nM	–	10%	0%	34 nM	5%
CC(C)ON([C@H](CCNC(=O)OCc1ccccc1)C(=O)NO)S(=O)(=O)c1ccc(-c2ccccc2)cc1	–	–	> 3000 nM	–	35%	4%	–	20%
